Most compounds without a hit are left out; they make up all but 3.5% or so of the library.
Env fusion inh – HIV envelope-mediated fusion inhibition; 360,000 tested, 1.1% active; AID 651610; HeLa-JRFL Env/CEM21 cell fusion, luciferase; inhibition, % at 12.3 µM;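 active means mean replicate inhibition score of at least 50 and every replicate individually at or above 50; inconclusive means only one of the two criteria met; inactive means mean below 50 and not all replicates reaching 50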;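 further: 0% = plate neutral controls and 100% = maraviroc near 300 nM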
DENV2 CPE rescue – inhibitors of DENV2 cytopathic effect; DENV2-infected cells, cytopathic effect rescue, plate reader; CPE inhibition, % at 9.99 µM; 350,000 tested, 1.7% active; in the data active means CPE inhibition above about 20%, passing the limit was not always enough; inconclusive means no clear call, values can overlap the other calls; tested in BHK-21 cells;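 further: 0% = median of neutral control wells and 100% = median of positive control wells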
rRNA inh HTS – inhibits bacterial ribosomal RNA function over humanized ribosomes; E. coli WT GFP vs humanized-ribosome RFP mutants, fluorescence, 24 h; hits give low values; DMSO median 0, no signal -100; GFP signal change (wild-type ribosome), % (test concentration not listed); 350,000 tested, 1.6% active; AID 720706;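 active means significant combined selectivity score with lowered wild-type GFP, culture density cut under 30%, mutant RFP and density less affected; inactive means any of these conditions unmet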
FN deposition inh – fibronectin deposition inhibition; AH1F fibroblasts, Alexa488-fibronectin deposition fluorescence, overnight; inhibition, % at 12.6 µM; 350,000 tested, 0.086% active;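 active means mean inhibition across replicates of 30% or more, regardless of how many single replicates reach that level; inconclusive means mean under 30% yet at least half of replicates reach 30%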;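 further: positive control wells lacked labelled fibronectin entirely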
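material = AH1F fibroblast monolayer depositing Alexa488-labelled fibronectin into matrix | amount = 10000 AH1F cells/well | buffer or medium = DMEM plus 2% serum, read in PBS | incubation = 1 h cell adhesion before compound, then overnight fibronectin incubation | detection = fluorescence at 485 nm excitation, 525 nm emission | evaluation = percent inhibition as loss of matrix-bound fibronectin fluorescence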
PglD inh – inhibitors of Campylobacter jejuni PglD acetyltransferase | purified PglD enzyme, DTNB colorimetric CoA detection | inhibition, % at 12.5 µM | 360,000 tested, 0.098% active; in the data active means inhibition above about 16%, passing the limit was not always enough; inconclusive means no clear call, values can overlap the other calls
PGC1a acetyl inh – PGC1a acetylation modulation, inhibitor mode. U2OS PGC1a acetylation, AlphaScreen anti-acetyl-lysine; with virally co-expressed GCN5 acetyltransferase. inhibition, % at 15.6 µM. 350,000 tested, 0.17% active. AID 651687;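 active means every replicate shows inhibition of at least 40%; inconclusive means mean inhibition at least 40% but some replicate below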;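 further: 0% = neutral control wells and 100% = positive control wells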
The depositor's hits bear a star; ? = inconclusive; / = no result given; [ ] = dose if it differs, or a comment.

SMILES	Env fusion inh	DENV2 CPE rescue	rRNA inh HTS	FN deposition inh	PglD inh	PGC1a acetyl inh
O=C(Nc1ccccc1F)N[C@@H]1CC[C@H](CCNC(=O)C2CCOCC2)O[C@@H]1CO	17[16.7 µM]	-8	1	8	0	3
C[C@H](CO)N1C[C@H](C)[C@H](CN(C)Cc2ccc(C(=O)Nc3ccccc3N)cc2)Oc2c(NC(=O)Nc3ccc(F)cc3)cccc2C1=O	/	36*	3	1	/	-11
Cc1ccccc1S(=O)(=O)N1CC(=O)N2[C@H](CO)[C@H](c3ccc(C#Cc4ccccc4)cc3)[C@H]2C1	/	24*	5	/	/	-12
COc1ccc(C(=O)Nc2ccc(S(=O)(=O)Nc3nccc(C)n3)cc2)cc1	7	5	11	-6	3	3
O=C(CSc1nc(=O)n2ccccc2n1)N1CCCc2ccccc21	0	68*	1	0	3	8
COCc1[nH]nc2c1C(c1ccc(F)cc1)N(Cc1ccccc1)C2=O (stereo not given)	77*	-1	-7	6	/	/
Nc1ccn([C@@H]2O[C@H](C(=O)N[C@H](Cc3ccccc3)C(=O)Nc3ccc4scnc4c3)[C@@H](O)[C@H]2O)c(=O)n1	-6	4	-10	-1	/	/
CCOC(=O)c1c(C)oc2ccc(NS(=O)(=O)c3cccs3)cc12	/	2	-30*	/	/	10
COc1ccc(NC(=O)c2cccc([N+](=O)[O-])c2)cc1	-24	/	21	/	/	-12
Cc1oc(-c2ccc(Cl)cc2)cc1C(=O)/C(C#N)=C/Nc1ccccc1	9	-2	-25*	-3	/	/
CCCN1C[C@@H](C)[C@@H](OC)CN(C)C(=O)c2cc(NC(=O)c3cccc(F)c3)ccc2OC[C@@H]1C	/	27*	-1	-9	-1	0
COC(=O)C(=Nc1ccccc1)/C(C(=O)C(=O)N(C)c1ccccc1)=C(\O)c1ccccc1	-6	2	-25*	-7	2	2
Cc1noc(C)c1NC(=O)Nc1ccc2c(c1)C(=O)N([C@H](C)CO)C[C@H](C)[C@@H](CN(C)C(=O)Nc1cccc3ccccc13)OCCCC[C@@H](C)O2	0[16.7 µM]	-10	2	7	-2	-6
C[C@@H]1CN([C@H](C)CO)C(=O)c2cccc(NC(=O)c3ccncc3)c2O[C@H]1CN(C)S(=O)(=O)c1ccccc1	-16[16.7 µM]	?	5	-3	0	-5
COc1cc(S(=O)(=O)N(Cc2cccs2)CC2CCCO2)ccc1-n1cnnn1 (stereo not given)	/	-2	-5	/	-3	-2
O=C(C1CC1)N1CC[C@@H]2[C@H]1c1cc(Br)ccc1N[C@@H]2CO	/	36*	1	-12	-3	10
C[C@@H]1CCCCO[C@H](CN(C)C(=O)C2CCCCC2)[C@@H](C)CN([C@@H](C)CO)C(=O)c2cc(NC(=O)Cc3ccccc3)ccc2O1	-56[16.7 µM]	1	-6	/	0	10
CO[C@@H]1CN(C)C(=O)c2ccc(NS(C)(=O)=O)cc2OC[C@H](C)N(Cc2ccccc2)C[C@H]1C	11[16.7 µM]	-2	-6	/	-1	6
COc1ccc(NC(=O)N(C)C[C@@H]2Oc3ncc(C#C[C@H](C)O)cc3C(=O)N([C@H](C)CO)C[C@H]2C)cc1	-14[16.7 µM]	-2	5	/	0	6
Fc1cccc(/C=N/Nc2ccc3ccccc3n2)c1	-161	?	-24*	-3	/	0
COc1ccc(NC(=O)Nc2ccc3c(c2)C(=O)N([C@@H](C)CO)C[C@H](C)[C@H](CN(C)C(=O)Cc2ccccc2)OCCCC[C@@H](C)O3)cc1	-4[16.7 µM]	0	6	/	2	12
Cc1noc(C)c1S(=O)(=O)Nc1ccc2c(c1)C(=O)N([C@H](C)CO)C[C@@H](C)[C@@H](CN(C)Cc1ccc3c(c1)OCO3)OCCCC[C@@H](C)O2	18[16.7 µM]	4	2	/	3	-8
CCC(=O)N1[C@@H]2c3ccc(-c4ccncc4)c(=O)n3C[C@H]1[C@H](CO)[C@H]2C(=O)NC1Cc2ccccc2C1	-11[16.7 µM]	-8	-2	/	-3	/
CCNC(=O)C[C@H]1CC[C@H]2[C@@H](COC[C@H](O)CN2C(=O)C2CCCC2)O1	/	5	2	-6	-2	3
CCCN(C)C[C@H]1OCCCC[C@@H](C)Oc2ccc(NS(=O)(=O)c3cn(C)cn3)cc2C(=O)N([C@@H](C)CO)C[C@@H]1C	4[16.7 µM]	15	3	/	-2	9
SMILES	Env fusion inh	DENV2 CPE rescue	rRNA inh HTS	FN deposition inh	PglD inh	PGC1a acetyl inh
CN(c1ccccc1)S(=O)(=O)c1ccc(Cl)c(C(=O)Nc2ccc(-c3nc4ccccc4[nH]3)cc2)c1	22	/	/	11	/	/
COc1cc(C)nc(N2CCC(C(=O)NCC3CCCO3)CC2)n1 (stereo not given)	-11	44*	7	7	3	7
COc1ccc(CN(C)C[C@@H]2Oc3ccc(NC(=O)C4CCCCC4)cc3C(=O)N([C@H](C)CO)C[C@H]2C)cc1	17[16.7 µM]	10	2	/	2	-5
CC(=O)c1sc(NC(=O)c2oc3ccc(F)cc3c2C)nc1C	-49	21*	16	-25	2	1
Cn1c(SCC(=O)CC(=O)Nc2ccccc2)nnc1-c1ccc(O)cc1	/	9	-18*	/	-3	0
COc1ccc(-c2csc(N(CC3CCCO3)C(=O)c3ccccc3)n2)cc1 (stereo not given)	23	/	9	/	/	4
O=C(Nc1ccccc1F)N[C@H]1CC[C@@H](CCNS(=O)(=O)c2ccccc2)O[C@@H]1CO	-8[16.7 µM]	10	-1	/	-3	2
CC(C)c1ccc(N(C(=O)c2snc(C(N)=O)c2N)C(C(=O)NCC2CCCO2)c2ccc(N(C)C)cc2)cc1 (stereo not given)	?	32*	4	-6	-1	-16
O=C(NCc1cc(C(F)(F)F)cc(C(F)(F)F)c1)C1CC(c2ccccc2[N+](=O)[O-])=NO1 (stereo not given)	22	-7	-27	-15	-2	-7
COC(=O)[C@]1(Cc2ccccc2)N[C@H](CN(C)S(=O)(=O)c2ccc(C)cc2)[C@@H]2C(=O)N(Cc3ccccc3)C(=O)[C@@H]21	1	24*	6	8	-1	8
COc1ccc([N+](=O)[O-])cc1NC(=O)CCN1CCN(C)CC1	-14	12	12	3	/	3
COCC(=O)Nc1ccc2c(c1)C(=O)N(C)C[C@H](OC)[C@H](C)CN(C(=O)c1ccccn1)[C@H](C)CO2	/	31*	4	-17	3	8
C[C@@H]1CN([C@H](C)CO)C(=O)c2cccc(NC(=O)C3CCOCC3)c2O[C@@H]1CN(C)Cc1ccc(C(F)(F)F)cc1	/	39*	0	/	-1	3
COc1ccc(Cn2c(-c3ccc(Br)cc3)c[n+]3ccccc23)cc1	-12	-4	-30*	-4	2	/
C[C@@H]1CCCCO[C@@H](CN(C)C)[C@H](C)CN([C@H](C)CO)C(=O)c2cc(NC(=O)Nc3ccccc3)ccc2O1	-11[16.7 µM]	-4	5	/	3	2
CC#C[C@@H](CC)c1ccc2ccn(C)c2c1	-13	58*	15	2	5	/
CC1CCC(C(C)C)C(OC(=O)Cn2c(-c3ccc(Cl)cc3)[n+](C)c3ccccc32)C1 (stereo not given)	68*	-1	-58	-7	6	2
CC(C)NC(=O)Nc1ccc2c(c1)C(=O)N([C@@H](C)CO)C[C@H](C)[C@@H](CN(C)Cc1ccc(C(=O)O)cc1)OCCCC[C@@H](C)O2	-32[16.7 µM]	-4	5	-1	-1	2
O=C(C1=C[C@H](c2ccc3c(c2)Cc2ccccc2-3)C[C@H](OCCCCO)O1)N1CCCCC1	1[16.7 µM]	0	/	/	0	-4
Oc1[nH]c2ccc(Br)cc2c1N=NC(=S)N1CCOCC1	23	-3	-32	31*	-1	39
COc1ccc(S(=O)(=O)Nc2ccc3c(c2)C(=O)N([C@@H](C)CO)C[C@H](C)[C@@H](CN(C)C(=O)Cc2ccccc2)OCCCC[C@H](C)O3)cc1	28[16.7 µM]	68*	-2	/	4	-2
Cc1ccc(S(=O)(=O)N(C)C[C@H]2OCCCC[C@H](C)Oc3ccc(NS(=O)(=O)c4c(C)noc4C)cc3C(=O)N([C@@H](C)CO)C[C@@H]2C)cc1	11[16.7 µM]	43*	-2	1	2	3
CC(=O)c1sc(Nc2ccccc2)nc1C	-32	-7	0	-4	-4	-7
